Test [1] has as its system HL-60. Kind of test: Induction of apoptosis in human HL-60 cells assessed as DNA fragmentation by agarose gel electrophoresis. It counts as functional, cell-based. Put shortly: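 HL-60 cells exposed to increasing retinoid concentrations. DNA isolated from each culture, run on a 2% agarose gel, stained with ethidium bromide and viewed under UV. Laddering scored as positive or negative.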

Test [2] concerns HL-60. Kind of test: Induction of human HL-60 cell differentiation assessed as cell surface CD11b antigen expression measured as mean fluorescence index at 0.0001 uM to 1 uM after 3 days by FACS relative to ATRA. The test is classed as functional. In outline:
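Thymidine-synchronized HL-60 cells, 10⁵ cells/well, cultured 3 days with retinoids (10^-10–10^-6 M) in RPMI-1640. CD11b surface expression quantified by flow cytometry (excitation 490 nm, emission 520 nm), 10⁴ cells counted per treatment. Readout is mean fluorescence index (% fluorescent cells × mean intensity), normalized to ATRA values.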
(In general: Flow cytometry measures light scatter and fluorescence of single cells or particles in a stream.)

Test [3] concerns HL-60. Kind of test: Antiproliferative activity against human HL-60 cells assessed as cell cycle distribution at 0.0001 uM to 1 uM after 3 days by FACS relative to ATRA. It counts as functional. In outline:
(§1)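 HL-60 cells (RPMI-1640, 10% dextran-coated charcoal-treated FCS, kanamycin; S-phase synchronized twice with 2.5 mM thymidine) seeded 10⁵ cells/well and exposed to retinoids for 3 days at 37 °C, 5% CO₂. Cells permeabilized with 0.2% Triton-X plus RNase (37 °C, 1 h), stained with propidium iodide (4 °C, 20 min), and cell cycle phases quantified by flow cytometry (488 nm argon laser).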

Test [4] concerns HL-60. Kind of test: Cell cycle arrest in human HL-60 cells assessed as accumulation at G0/G1 phase at 10 pM to 1 uM by FACS. The test is classed as functional, cell-based. Put shortly: as §1
Test [5] deals with T1, Retinoic acid receptor beta (Homo sapiens) (UniProt P10826).
T1 sequence (whole entry): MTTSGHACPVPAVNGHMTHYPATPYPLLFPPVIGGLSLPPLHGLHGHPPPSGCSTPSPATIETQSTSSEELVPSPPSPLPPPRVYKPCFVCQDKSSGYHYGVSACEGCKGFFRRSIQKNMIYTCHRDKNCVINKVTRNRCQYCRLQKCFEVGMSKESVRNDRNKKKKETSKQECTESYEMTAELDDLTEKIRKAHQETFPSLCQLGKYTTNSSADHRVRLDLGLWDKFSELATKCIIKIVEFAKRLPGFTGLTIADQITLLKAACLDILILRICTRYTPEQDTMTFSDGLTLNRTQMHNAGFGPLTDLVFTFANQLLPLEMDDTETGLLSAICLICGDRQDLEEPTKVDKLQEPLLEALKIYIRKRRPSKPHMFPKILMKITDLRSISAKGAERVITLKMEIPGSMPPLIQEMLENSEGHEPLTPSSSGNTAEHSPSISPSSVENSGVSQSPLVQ
Kind of test: Increase in transcriptional activity of human RARbeta receptor expressed in human MG63 cells co-transfected with pGL3-RARE at 1 uM by luciferase reporter gene assay relative to ATRA. It counts as cell-based. The settings on record: MG-63, in the assay text read “relative to control” for “relative to ATRA”. In outline:
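MG-63 osteosarcoma cells in DMEM with 10% charcoal-stripped FCS were seeded 2 × 10⁵/well the day before transfection. Cotransfected (Tfx-50) with human RARβ promoter–RARE3-SV40-luciferase reporter and pRL-CMV control. Retinoids applied for 2 days at 10^-6 M. Firefly luciferase normalized to Sea Pansy luciferase, expressed as fold induction over control. At least three repeats, mean ± SE.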
(In a reporter assay the amount or activity of a reporter protein is the signal.)

Our source for the Activity values is ChEMBL document CHEMBL1144184, “Preparation and biological evaluation of 5-substituted retinoic acids” (2008).

The source made the active and inactive calls. No cut-off for these calls is given here. Bounds are passed on as bounds.

For `CCCCC1=C(/C=C/C(C)=C\C=C\C(C)=C\C(=O)O)C(C)(C)CCC1`, the outcome in the test with HL-60 [1] was inactive. Besides, the Activity in the test on HL-60 [2] is recorded as 9; in the test with HL-60 [3], 14.

As for `CC(=C/C=C/C(C)=C/C(=O)O)/C=C/C1=C(Cc2ccc3ccccc3c2)CCCC1(C)C`, in the test with HL-60 [1], the outcome was inactive. In addition, the Activity in the test on HL-60 [2] is recorded as less than 0.22; in the test on HL-60 [3] it was less than 0.81.

In the case of `CC(/C=C/C1=C(Cc2ccc3ccccc3c2)CCCC1(C)C)=C\C=C\C(C)=C\C(=O)O`, the result (in the test on HL-60 [4]; in test [5]) was Active. Moreover, the outcome in the test with HL-60 [1] was inactive. The Activity with HL-60 [2] is less than 0.22; with HL-60 [3] it was less than 0.81.

With `CC(=C/C=C/C(C)=C/C(=O)O)/C=C/C1=C(Cc2ccccc2)CCCC1(C)C`, the result in the test with HL-60 [1] was inactive. Moreover, the Activity turned out to be 6 in the test with HL-60 [2] and 11 in the test with HL-60 [3].

As to `CC(/C=C/C1=C(CC(C)C)CCCC1(C)C)=C\C=C\C(C)=C\C(=O)O`, the result (with HL-60 [4]; in test [5]) was Active. The outcome in the test on HL-60 [1] was inactive. For the same molecule, the Activity was 310 with HL-60 [2] and 35 in the test on HL-60 [3].

In the case of `CC(=C/C=C/C(C)=C/C(=O)O)/C=C/C1=C(CC(C)C)CCCC1(C)C`, the result in the test on HL-60 [1] was inactive. For the same molecule, the Activity in the test on HL-60 [2] is listed as 10; in the test on HL-60 [3], 16.

Turning to `CCCCC1=C(/C=C/C(C)=C/C=C/C(C)=C/C(=O)O)C(C)(C)CCC1`, the result (with HL-60 [4]; in test [5]) was Active. Further, the result in the test with HL-60 [1] was inactive. Further, the Activity is on record as 129 in the test with HL-60 [2] and 193 with HL-60 [3].

Turning to `CC(/C=C/C1=C(Cc2ccccc2)CCCC1(C)C)=C\C=C\C(C)=C\C(=O)O`, the result (in the test on HL-60 [4]; in test [5]) was Active. Besides, in the test on HL-60 [1], the outcome was inactive. In addition, the Activity in the test with HL-60 [2] and in the test with HL-60 [3] was 2 each time.
